Bioassay records deposited in PubChem BioAssay by Broad Institute.
CAL PDZ FP-1: inhibitors of human CAL PDZ peptide binding. Q9HD26. purified CAL PDZ, TMR-peptide fluorescence polarization, 1 h. inhibition, % at 20 µM. 330,000 compounds, 0.02% hits;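 active = highest replicate inhibition of at least 40%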;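 also: plate controls were DMSO neutral control wells for no effect and unlabeled competitor peptide control wells for full effect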
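material = purified tagged CAL PDZ domain construct (CerCALP) | buffer or medium = sodium phosphate/NaCl buffer pH 7.4 with TCEP, IgG, Thesit | reagent = TMR-labelled reporter peptide T*-PRC34 bound in PDZ groove | incubation = 1 h room-temperature incubation prior to read | measured by = fluorescence polarization (mP) | evaluation = percent inhibition from loss of millipolarization | control set = unlabelled peptide and DMSO controls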
ARNT-TACC3 inh: disrupts binding between human ARNT and TACC3; AlphaScreen His-ARNT PAS-B/GST-TACC3 binding, luminescence; TACC3 fragment carries E629A point mutation; inhibition, % at 9.99 µM; Q9Y6A5; 390,000 compounds, 0.66% hits;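 active = mean inhibition of replicates at least 50% and at least half of replicates each reaching 50%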;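 also: 0% = complete ARNT plus TACC3 wells and 100% = ARNT alone without TACC3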
CAL PDZ FP-2: CAL PDZ (human) peptide binding inhibition; Q9HD26; purified CAL PDZ, TMR-peptide fluorescence polarization, 1 h; inhibition, % at 24.9 µM; 300,000 compounds, 0.92% hits;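 active = mean inhibition of at least 30% with at least half of replicates also reaching 30%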;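 also: 0% = DMSO neutral control and 100% = excess unlabeled competitor peptide PRC23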
AlphaScreen ctr: interferes with AlphaScreen signal, flagging false ARNT-TACC3 hits; AID 651705; AC50, µM (highest dose often 68 µM), inactives show at the highest dose activity change, negative = signal decrease; 1,200 compounds, 50% hits; shares compounds with ARNT-TACC3 inh; His-ARNT PASB-GST AlphaScreen artifact counter-screen, luminescence;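 active = every separate test run was called active for a drop in luminescence, with AC50 within twice the top valid dose, actives reach about 71 µM in these data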
Numbers without * were called inactive; [ ] = remark or other dose. Only some compounds are listed: those with a hit (about 1.2% of all), similar ones and a draw of the others.

How did CC(=O)Nc1ccc(Nc2nc(C)c([N+](=O)[O-])c(Nc3ccccc3)n2)cc1 do in these assays?
CAL PDZ FP-1: -1; ARNT-TACC3 inh: -1; CAL PDZ FP-2: -2

How did CC(C)NC(=O)Nc1ccc2c(c1)CC(=O)N([C@H](C)CO)C[C@H](C)[C@H](CN(C)S(=O)(=O)c1cccs1)O2 do in these assays?
ARNT-TACC3 inh: 108*; AlphaScreen ctr: -10%[38 µM]

What do the screens show for `COc1ccc(C2=C(C)CC(C)(C)NC2=O)cc1OC`?
CAL PDZ FP-1: 0; ARNT-TACC3 inh: active; CAL PDZ FP-2: -1; AlphaScreen ctr: 5%

How did Oc1c(C(Nc2ccccn2)c2cccnc2)cc(Cl)c2cccnc12 (stereo not given) do in these assays?
CAL PDZ FP-1: -3; ARNT-TACC3 inh: 57*; CAL PDZ FP-2: 0; AlphaScreen ctr: 15µM*

How did CN(C)C(=O)c1cccc(-c2ccc3c(c2)[C@@H]2[C@@H](CCN2C(=O)c2ccncc2)[C@@H](CO)N3C)c1 do in these assays?
ARNT-TACC3 inh: -11

What do the screens show for `COc1ccc(-c2cnc3c(c2)C(=O)N([C@@H](C)CO)C[C@@H](C)[C@H](CN(C)C(=O)Cc2ccncc2)O3)cc1`?
ARNT-TACC3 inh: 0

How did COc1ccc(OCCCC(=O)Nc2nc(-c3ccccn3)cs2)cc1 do in these assays?
CAL PDZ FP-1: -1; ARNT-TACC3 inh: 17

Results for CCNC(=S)NNC(=O)c1ccccc1Cl ?
CAL PDZ FP-1: 0; ARNT-TACC3 inh: -12; CAL PDZ FP-2: 2

What do the screens show for `C[C@@H]1CN([C@@H](C)CO)C(=O)c2cc(NC(=O)Nc3ccc(F)cc3)ccc2O[C@@H](C)CCCCO[C@@H]1CN(C)S(=O)(=O)c1cn(C)cn1`?
ARNT-TACC3 inh: -5

Results for O=C(CSc1ncccn1)NCc1ccc(F)cc1 ?
CAL PDZ FP-1: 0; ARNT-TACC3 inh: -8; CAL PDZ FP-2: -2

What do the screens show for `Cc1cc(C(=O)COC(=O)c2ccc(N)c([N+](=O)[O-])c2)c(C)n1-c1ccc2c(c1)OCO2`?
CAL PDZ FP-1: -2; ARNT-TACC3 inh: 9; CAL PDZ FP-2: -5

Results for CC1CCCC(C)N1/N=C/c1ccc([N+](=O)[O-])cc1 (stereo not given) ?
ARNT-TACC3 inh: 51*; CAL PDZ FP-2: -4; AlphaScreen ctr: 24µM*

Results for COc1cccc(NC(=O)N(C)C[C@H]2Oc3cc(C#Cc4ccc(F)cc4)ccc3S(=O)(=O)N([C@@H](C)CO)C[C@H]2C)c1 ?
ARNT-TACC3 inh: -3

What do the screens show for `NNC(=O)Cn1nc2n(c1=O)-c1ccccc1SC2`?
CAL PDZ FP-1: -1; ARNT-TACC3 inh: -3; CAL PDZ FP-2: -7

What do the screens show for `CCC(=O)N(C)C[C@H]1Oc2ncc(C#Cc3ccccc3)cc2C(=O)N([C@H](C)CO)C[C@H]1C`?
ARNT-TACC3 inh: 37

Results for O=S(=O)(Nc1cccc(-c2nc3cccnc3s2)c1)c1cccs1 ?
CAL PDZ FP-1: -3; ARNT-TACC3 inh: 1; CAL PDZ FP-2: -1

How did Cn1nc(-c2ccccn2)nc2c(=O)n(C)c(=O)nc1-2 do in these assays?
CAL PDZ FP-1: 0; ARNT-TACC3 inh: 67*; CAL PDZ FP-2: -2; AlphaScreen ctr: -1%

How did Cn1cnc(S(=O)(=O)N[C@H]2CC[C@@H](CC(=O)N3CCN(c4ccccc4)CC3)O[C@H]2CO)c1 do in these assays?
ARNT-TACC3 inh: 12

Results for Cc1ncc(CO)c(/C=N/NC(=O)c2cc(Br)ccc2O)c1O ?
CAL PDZ FP-1: 1; ARNT-TACC3 inh: 62*; AlphaScreen ctr: 47µM*

What do the screens show for `Cc1ccccc1NC(=O)Cn1cnc2c(oc3ccccc32)c1=O`?
CAL PDZ FP-1: 0; ARNT-TACC3 inh: 5; CAL PDZ FP-2: -5

How did O=C(NCCCNCCCNC(=O)c1ccc(/C=N/O)nc1)c1ccc(/C=N/O)nc1 do in these assays?
CAL PDZ FP-1: 0; ARNT-TACC3 inh: 56*; AlphaScreen ctr: 66µM*

How did Cc1cc(C)n(CC(=O)N2CCCC(C(=O)c3cccc(OC(C)C)c3)C2)n1 (stereo not given) do in these assays?
CAL PDZ FP-1: 0; ARNT-TACC3 inh: -6; CAL PDZ FP-2: 1

How did CCCC(NC(=O)Cc1c(C)c2cc3c(C)c(C)oc3c(C)c2oc1=O)C(=O)N[C@@H](Cc1ccccc1)C(=O)O (stereo not given in full) do in these assays?
CAL PDZ FP-1: -4; ARNT-TACC3 inh: -2; CAL PDZ FP-2: -12

What do the screens show for `C#CCOCCOCCOCCNc1nc(N2CCN(C(=O)[C@H](CCC(=O)O)n3cc([C@@H](N)CC(N)=O)nn3)CC2)nc(N2CCN(C(=O)[C@H](CCC(=O)O)n3cc([C@@H](N)CC(N)=O)nn3)CC2)n1`?
CAL PDZ FP-1: 1; ARNT-TACC3 inh: 14; CAL PDZ FP-2: 9

How did COc1ccc(NC(=O)N2C[C@@H](O)COC[C@@H]3O[C@@H](CC(=O)N4CCOCC4)CC[C@H]32)cc1 do in these assays?
ARNT-TACC3 inh: -2

How did COc1ccc(-c2cnc3c(c2)C(=O)N([C@@H](C)CO)C[C@@H](C)[C@@H](CN(C)Cc2cccnc2)O3)cc1 do in these assays?
ARNT-TACC3 inh: 85*; AlphaScreen ctr: -5%[38 µM]

Results for c1ccc(N=Nc2ccc3cccccc2-3)cc1 ?
CAL PDZ FP-1: -1; ARNT-TACC3 inh: 57*; AlphaScreen ctr: 3.2µM*

How did CC(C)NC(=O)Nc1ccc2c(c1)C(=O)N([C@H](C)CO)C[C@H](C)[C@H](CN(C)C(=O)NC1CCCCC1)OCCCC[C@@H](C)O2 do in these assays?
ARNT-TACC3 inh: -2

How did C=CCNCCCOc1ccc(C(C)(C)c2ccccc2)cc1 do in these assays?
CAL PDZ FP-1: -2; ARNT-TACC3 inh: 3; CAL PDZ FP-2: -2

What do the screens show for `CN1C(=O)c2cc(NC(=O)C3CCOCC3)ccc2OC[C@H]2O[C@@H](CC(=O)NC3CCCC3)CC[C@H]21`?
ARNT-TACC3 inh: -2

How did Cc1ccc(NC(=O)CSc2ccc(-c3ccccn3)nn2)cc1F do in these assays?
CAL PDZ FP-1: -3; ARNT-TACC3 inh: 50*; CAL PDZ FP-2: -5; AlphaScreen ctr: -20%

How did C[C@H]1CCCCO[C@H](CN(C)C(=O)Nc2cccc3ccccc23)[C@@H](C)CN([C@@H](C)CO)C(=O)c2cc(NC(=O)CCC(F)(F)F)ccc2O1 do in these assays?
ARNT-TACC3 inh: 12

How did C[C@@H]1CN([C@H](C)CO)C(=O)c2cc(NC(=O)Nc3cccc4ccccc34)ccc2O[C@@H](C)CCCCO[C@@H]1CN(C)C(=O)NC1CCCCC1 do in these assays?
ARNT-TACC3 inh: -5

What do the screens show for `C#CCOCCOCCOCCNc1nc(N2CCN(C(=O)[C@H]([C@@H](C)CC)n3cc([C@@H](N)CO)nn3)CC2)nc(N2CCN(C(=O)[C@H](CCCCN)n3cc([C@@H](N)C(C)CC)nn3)CC2)n1` (stereo not given in full)?
CAL PDZ FP-1: 1; ARNT-TACC3 inh: 27; CAL PDZ FP-2: -2

Results for O=C(O)C1C2C=CC(C2)C1C(=O)NCCCn1ccnc1 (stereo not given) ?
CAL PDZ FP-1: -1; ARNT-TACC3 inh: 54*; AlphaScreen ctr: 3%

What do the screens show for `CCN(CC)c1ccc(/C=C2/C(=O)ON=C2C)cc1`?
CAL PDZ FP-1: -2; ARNT-TACC3 inh: 4; CAL PDZ FP-2: -4

What do the screens show for `O=c1cc(O)c2ccc(O)cc2o1`?
CAL PDZ FP-1: 1; ARNT-TACC3 inh: -4; CAL PDZ FP-2: -2
